Measured values taken from ChEMBL document CHEMBL2380295, “Structure-activity studies on the side chain of a simplified analog of aplysiatoxin (aplog-1) with anti-proliferative activity” (Bioorg Med Chem, 2013).

How the values were obtained:
[1] = Cytotoxicity against human Raji cells assessed as cell viability at 10^-6 M; assay type: cell-based; details: read-out: Activity
[2] = Cytotoxicity against human Raji cells assessed as cell viability at 10^-7 M; assay type: cell-based; details: read-out: Activity
Human gammaherpesvirus 4 [3] = assay: Induction of EBV-early antigen expressed in human Raji cells at 10^-6 M after 48 hrs by immunofluorescence assay relative to control; assay type: organism-based; details: human gammaherpesvirus 4, raji, 1 µM
Outline: (§1)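 Raji B-lymphoblastoid cells (5 × 10^5/mL) in RPMI 1640 with 10% FBS, with 4 mM sodium n-butyrate as synergist and test compound at 10^-7 or 10^-6 M (final DMSO 0.4%). Incubated 48 h at 37 °C under 5% CO2. Smears were stained by indirect immunofluorescence using NPC patient serum and FITC anti-human IgG. At least 500 cells counted; % EA-positive recorded; n = 3, SEM.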

Human gammaherpesvirus 4 [4] = assay: Induction of EBV-early antigen expressed in human Raji cells at 10^-7 M after 48 hrs by immunofluorescence assay relative to control; assay type: organism-based; details: human gammaherpesvirus 4, raji, 0.1 µM; outline: as §1
PC-3 = assay: Growth inhibition of human PC3 cells after 48 hrs by sulforhodamine B assay; assay type: functional; details: PC-3, 48 h
Outline: (§2)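 Yamori 39-line human cancer panel, NCI method with modifications. Cells plated in RPMI 1640 plus 5% FBS, attached overnight, then exposed 48 h to compound at 10^-8, 10^-7, 10^-6, 10^-5 and 10^-4 M. Sulforhodamine B staining read at 525 nm; % growth = 100[(T−T0)/(C−T0)] from duplicate-point averages, with T0 the time-zero absorbance. GI50 is the concentration giving 50.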

DU-145 = assay: Growth inhibition of human DU145 cells after 48 hrs by sulforhodamine B assay; assay type: functional; details: DU-145, 48 h; outline: as §2
MKN-74 = assay: Growth inhibition of human MKN74 cells after 48 hrs by sulforhodamine B assay; assay type: functional; details: MKN-74, 48 h; outline: as §2
MKN-28 = assay: Growth inhibition of human MKN28 cells after 48 hrs by sulforhodamine B assay; assay type: functional; details: MKN-28, 48 h; outline: as §2
MKN-45 = assay: Growth inhibition of human MKN45 cells after 48 hrs by sulforhodamine B assay; assay type: functional; details: MKN-45, 48 h; outline: as §2
MKN-7 = assay: Growth inhibition of human MKN7 cells after 48 hrs by sulforhodamine B assay; assay type: functional; details: MKN-7, 48 h; outline: as §2
St-4 = assay: Growth inhibition of human St-4 cells after 48 hrs by sulforhodamine B assay; assay type: functional; details: St-4, 48 h; outline: as §2
[5] = Growth inhibition of human MKN1 cells after 48 hrs by sulforhodamine B assay; assay type: functional; details: MKN-1, 48 h; outline: as §2
[6] = Growth inhibition of human RXF631L cells after 48 hrs by sulforhodamine B assay; assay type: functional; details: RXF 631, 48 h; outline: as §2
ACHN = assay: Growth inhibition of human ACHN cells after 48 hrs by sulforhodamine B assay; assay type: functional; outline: as §2
OVCAR-8 = assay: Growth inhibition of human OVCAR8 cells after 48 hrs by sulforhodamine B assay; assay type: functional; details: OVCAR-8, 48 h; outline: as §2
SK-OV-3 = assay: Growth inhibition of human SKOV3 cells after 48 hrs by sulforhodamine B assay; assay type: functional; details: SK-OV-3, 48 h; outline: as §2
OVCAR-5 = assay: Growth inhibition of human OVCAR5 cells after 48 hrs by sulforhodamine B assay; assay type: functional; details: OVCAR-5, 48 h; outline: as §2
OVCAR-3 = assay: Growth inhibition of human OVCAR3 cells after 48 hrs by sulforhodamine B assay; assay type: functional; details: OVCAR-3, 48 h; outline: as §2
OVCAR-4 = assay: Growth inhibition of human OVCAR4 cells after 48 hrs by sulforhodamine B assay; assay type: functional; details: OVCAR-4, 48 h; outline: as §2
DMS-114 = assay: Growth inhibition of human DMS114 cells after 48 hrs by sulforhodamine B assay; assay type: functional; details: DMS-114, 48 h; outline: as §2
LOX IMVI = assay: Growth inhibition of human LOXIMVI cells after 48 hrs by sulforhodamine B assay; assay type: functional; outline: as §2
A549 = assay: Growth inhibition of human A549 cells after 48 hrs by sulforhodamine B assay; assay type: functional; details: A549, 48 h; outline: as §2
DMS-273 = assay: Growth inhibition of human DMS273 cells after 48 hrs by sulforhodamine B assay; assay type: functional; details: DMS-273, 48 h; outline: as §2
NCI-H460 = assay: Growth inhibition of human NCI-H460 cells after 48 hrs by sulforhodamine B assay; assay type: functional; details: NCI-H460, 48 h; outline: as §2
NCI-H226 = assay: Growth inhibition of human NCI-H226 cells after 48 hrs by sulforhodamine B assay; assay type: functional; details: NCI-H226, 48 h; outline: as §2
NCI-H522 = assay: Growth inhibition of human NCI-H522 cells after 48 hrs by sulforhodamine B assay; assay type: functional; details: NCI-H522, 48 h; outline: as §2
HCT-116 = assay: Growth inhibition of human HCT116 cells after 48 hrs by sulforhodamine B assay; assay type: functional; details: HCT-116, 48 h; outline: as §2
NCI-H23 = assay: Growth inhibition of human NCI-H23 cells after 48 hrs by sulforhodamine B assay; assay type: functional; details: NCI-H23, 48 h; outline: as §2
HCT-15 = assay: Growth inhibition of human HCT15 cells after 48 hrs by sulforhodamine B assay; assay type: functional; details: HCT-15, 48 h; outline: as §2
KM12 = assay: Growth inhibition of human KM12 cells after 48 hrs by sulforhodamine B assay; assay type: functional; details: KM12, 48 h; outline: as §2
HT-29 = assay: Growth inhibition of human HT-29 cells after 48 hrs by sulforhodamine B assay; assay type: functional; details: HT-29, 48 h; outline: as §2
SNB-78 = assay: Growth inhibition of human SNB78 cells after 48 hrs by sulforhodamine B assay; assay type: functional; details: SNB-78, 48 h; outline: as §2
[7] = Growth inhibition of human HCC2998 cells after 48 hrs by sulforhodamine B assay; assay type: functional; details: HCC 2998, 48 h; outline: as §2
SF-539 = assay: Growth inhibition of human SF539 cells after 48 hrs by sulforhodamine B assay; assay type: functional; details: SF-539, 48 h; outline: as §2
SNB-75 = assay: Growth inhibition of human SNB75 cells after 48 hrs by sulforhodamine B assay; assay type: functional; details: SNB-75, 48 h; outline: as §2
SF-295 = assay: Growth inhibition of human SF295 cells after 48 hrs by sulforhodamine B assay; assay type: functional; details: SF-295, 48 h; outline: as §2
U-251 = assay: Growth inhibition of human U251 cells after 48 hrs by sulforhodamine B assay; assay type: functional; details: U-251, 48 h; outline: as §2
SF-268 = assay: Growth inhibition of human SF268 cells after 48 hrs by sulforhodamine B assay; assay type: functional; details: SF-268, 48 h; outline: as §2
MCF7 = assay: Growth inhibition of human MCF7 cells after 48 hrs by sulforhodamine B assay; assay type: functional; details: MCF7, 48 h; outline: as §2
MDA-MB-231 = assay: Growth inhibition of human MDA-MB-231 cells after 48 hrs by sulforhodamine B assay; assay type: functional; details: MDA-MB-231, 48 h; outline: as §2
[8] = Growth inhibition of human BSY1 cells after 48 hrs by sulforhodamine B assay; assay type: functional; details: BSY-1, 48 h; outline: as §2
[9] = Growth inhibition of human HBC5 cells after 48 hrs by sulforhodamine B assay; assay type: functional; details: HBC5, 48 h; outline: as §2
[10] = Growth inhibition of human HBC4 cells after 48 hrs by sulforhodamine B assay; assay type: functional; details: HBC4, 48 h; outline: as §2
[11] = Octanol-water partition coefficient, log P of the compound by HPLC analysis; assay type: physicochemical
Outline: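 log P was estimated from HPLC retention, with column dead time measured using unretained formamide.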

[12] = molecular target: T1, Protein kinase C delta type (Homo sapiens, UniProt Q05655); assay: Inhibition of [3H]PDBu binding to PKCdelta-C1A domain peptide (unknown origin)
Outline: (§3)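 Competitive [3H]PDBu binding used 14 or 40 nM PKCδ C1 peptide and 20 nM [3H]PDBu (19.6 Ci/mmol), in 50 mM Tris-maleate (pH 7.4 at 4 °C) with 50 µg/mL phosphatidylserine, 3 mg/mL bovine γ-globulin and varied inhibitor concentrations. IC50 was taken as 50% inhibition of specific binding. Ki was derived by the Sharkey–Blumberg method.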

[13] = molecular target: T1, Protein kinase C delta type; assay: Inhibition of [3H]PDBu binding to PKCdelta-C1B domain peptide (unknown origin); outline: as §3

T1 sequence (Q05655 whole entry, the tested form may be a part): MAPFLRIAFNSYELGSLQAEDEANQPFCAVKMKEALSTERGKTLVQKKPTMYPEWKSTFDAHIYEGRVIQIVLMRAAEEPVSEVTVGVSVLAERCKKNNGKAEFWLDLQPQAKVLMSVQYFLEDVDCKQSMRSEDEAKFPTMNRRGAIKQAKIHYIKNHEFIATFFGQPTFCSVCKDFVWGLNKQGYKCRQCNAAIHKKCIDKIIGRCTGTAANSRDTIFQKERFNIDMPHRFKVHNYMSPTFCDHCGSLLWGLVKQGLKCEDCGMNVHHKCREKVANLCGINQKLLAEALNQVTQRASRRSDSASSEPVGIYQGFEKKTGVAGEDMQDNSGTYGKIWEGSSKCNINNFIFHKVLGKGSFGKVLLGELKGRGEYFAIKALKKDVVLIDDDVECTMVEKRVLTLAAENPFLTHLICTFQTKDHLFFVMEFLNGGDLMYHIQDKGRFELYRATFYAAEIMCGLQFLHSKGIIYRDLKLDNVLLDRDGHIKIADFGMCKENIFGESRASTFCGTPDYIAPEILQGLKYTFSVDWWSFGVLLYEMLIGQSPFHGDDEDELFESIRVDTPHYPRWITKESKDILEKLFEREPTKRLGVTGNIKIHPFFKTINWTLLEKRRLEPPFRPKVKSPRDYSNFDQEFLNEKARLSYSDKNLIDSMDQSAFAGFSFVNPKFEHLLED

CC1(C)CC[C@@H]2CC(=O)O[C@@H](CO)CC(=O)O[C@@H]3C[C@@H](CCCCc4ccc(I)c(O)c4)O[C@@]1(C3)O2
viability at 1 µM [1]: 40% | viability at 0.1 µM [2]: 50% | Activity (Human gammaherpesvirus 4 [3]): 2.3% | Activity (Human gammaherpesvirus 4 [4]): 2.1% | GI50 (PC-3): 3.09 µM | GI50 (DU-145): 11.7 µM | GI50 (MKN-74): 11.7 µM | GI50 (MKN-28): 0.617 µM | GI50 (MKN-45): 11.7 µM | GI50 (MKN-7): 13.5 µM | GI50 (St-4): 0.933 µM | GI50 [5]: 11.2 µM | GI50 [6]: 12 µM | GI50 (ACHN): 10 µM | GI50 (OVCAR-8): 16.2 µM | GI50 (SK-OV-3): 14.8 µM | GI50 (OVCAR-5): 4.47 µM | GI50 (OVCAR-3): 6.31 µM | GI50 (OVCAR-4): 13.2 µM | GI50 (DMS-114): 10.7 µM | GI50 (LOX IMVI): 2.88 µM | GI50 (A549): 3.31 µM | GI50 (DMS-273): 0.191 µM | GI50 (NCI-H460): 6.03 µM | GI50 (NCI-H226): 12 µM | GI50 (NCI-H522): 12 µM | GI50 (HCT-116): 10.2 µM | GI50 (NCI-H23): 11 µM | GI50 (HCT-15): 15.5 µM | GI50 (KM12): 10.5 µM | GI50 (HT-29): 14.5 µM | GI50 (SNB-78): 17 µM | GI50 [7]: 1.62 µM | GI50 (SF-539): 12 µM | GI50 (SNB-75): 12.3 µM | GI50 (SF-295): 4.07 µM | GI50 (U-251): 14.5 µM | GI50 (SF-268): 13.8 µM | GI50 (MCF7): 12.3 µM | GI50 (MDA-MB-231): 1.58 µM | GI50 [8]: 11 µM | GI50 [9]: 15.8 µM | GI50 [10]: 0.295 µM | logP [11]: 4.3 | Ki [12]: 0.082 µM | Ki [13]: 0.0013 µM

CC1(C)CC[C@@H]2CC(=O)O[C@@H](CO)CC(=O)O[C@@H]3C[C@@H](CCCCc4c(Br)cc(Br)c(O)c4Br)O[C@@]1(C3)O2
viability at 1 µM [1]: 40% | viability at 0.1 µM [2]: 40% | Activity (Human gammaherpesvirus 4 [3]): 1.9% | Activity (Human gammaherpesvirus 4 [4]): 1.9% | GI50 (PC-3): 13.2 µM | GI50 (DU-145): 17 µM | GI50 (MKN-74): 21.9 µM | GI50 (MKN-28): 18.2 µM | GI50 (MKN-45): 11.5 µM | GI50 (MKN-7): 20.9 µM | GI50 (St-4): 3.09 µM | GI50 [5]: 14.8 µM | GI50 [6]: 21.9 µM | GI50 (ACHN): 16.2 µM | GI50 (OVCAR-8): 17.4 µM | GI50 (SK-OV-3): 32.4 µM | GI50 (OVCAR-5): 18.6 µM | GI50 (OVCAR-3): 15.5 µM | GI50 (OVCAR-4): 20.9 µM | GI50 (DMS-114): 25.7 µM | GI50 (LOX IMVI): 11.7 µM | GI50 (A549): 12.6 µM | GI50 (DMS-273): 18.2 µM | GI50 (NCI-H460): 3.24 µM | GI50 (NCI-H226): 16.2 µM | GI50 (NCI-H522): 20.4 µM | GI50 (HCT-116): 17.8 µM | GI50 (NCI-H23): 14.1 µM | GI50 (HCT-15): 18.2 µM | GI50 (KM12): 16.6 µM | GI50 (HT-29): 16.6 µM | GI50 (SNB-78): 47.9 µM | GI50 [7]: 7.59 µM | GI50 (SF-539): 13.5 µM | GI50 (SNB-75): 26.3 µM | GI50 (SF-295): 13.2 µM | GI50 (U-251): 16.2 µM | GI50 (SF-268): 20.9 µM | GI50 (MCF7): 19.5 µM | GI50 (MDA-MB-231): 12 µM | GI50 [8]: 21.4 µM | GI50 [9]: 22.9 µM | GI50 [10]: 0.871 µM | logP [11]: 5.5 | Ki [12]: 0.079 µM | Ki [13]: 0.0069 µM
